Assay results from ChEMBL document CHEMBL3785031, “Discovery of small-molecule nonpeptide antagonists of nociceptin/orphanin FQ receptor: The studies of design, synthesis, and structure-activity relationships for (4-arylpiperidine substituted-methyl)-[bicyclic (hetero)cycloalkanobenzene] derivatives” (Eur J Med Chem, 2016).

How the values were obtained:
[1] = target: T1, Nociceptin receptor (Homo sapiens, UniProt P41146); assay: Displacement of [3H]N/OFQ from human NOP receptor expressed in HEK293 cells after 45 mins by scintillation proximity assay; format: cell-based
T1 sequence (P41146 whole entry): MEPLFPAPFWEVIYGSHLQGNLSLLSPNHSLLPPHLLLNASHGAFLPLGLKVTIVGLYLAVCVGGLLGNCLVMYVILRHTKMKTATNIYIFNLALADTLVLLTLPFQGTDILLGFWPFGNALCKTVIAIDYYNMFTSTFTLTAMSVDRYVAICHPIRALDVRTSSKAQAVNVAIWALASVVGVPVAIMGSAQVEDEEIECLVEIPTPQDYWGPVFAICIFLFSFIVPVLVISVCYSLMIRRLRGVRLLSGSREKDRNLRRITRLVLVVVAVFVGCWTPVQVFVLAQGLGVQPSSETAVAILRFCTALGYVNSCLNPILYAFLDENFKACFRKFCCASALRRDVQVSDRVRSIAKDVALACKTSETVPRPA
Summary of the method: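 HEK-293 membranes bearing recombinant hNOP receptor (8.3 μg) were incubated at 25 °C for 45 min with 0.4 nM [3H]N/OFQ and WGA-SPA beads. Buffer was 50 mM HEPES, pH 7.4, with 10 mM MgCl2 and 1 mM EDTA. Six concentrations, 10⁻¹¹–10⁻⁵ M, were run in duplicate; NSB with 1 μM N/OFQ. IC50 by nonlinear regression; Ki = IC50/(1+[L]/KD), KD 0.135 nM.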

[2] = system: HEK293; assay: Selectivity ratio of Ki for human mu opioid receptor expressed in CHOK1 cells to Ki for human NOP receptor expressed in HEK293 cells; format: cell-based
[3] = target: Mu-type opioid receptor (Homo sapiens, UniProt P35372); assay: Displacement of [3H]DAMGO from human mu opioid receptor expressed in CHOK1 cells after 45 mins by scintillation proximity assay; format: cell-based, CHO-K1
Chain of Mu-type opioid receptor (P35372 whole entry): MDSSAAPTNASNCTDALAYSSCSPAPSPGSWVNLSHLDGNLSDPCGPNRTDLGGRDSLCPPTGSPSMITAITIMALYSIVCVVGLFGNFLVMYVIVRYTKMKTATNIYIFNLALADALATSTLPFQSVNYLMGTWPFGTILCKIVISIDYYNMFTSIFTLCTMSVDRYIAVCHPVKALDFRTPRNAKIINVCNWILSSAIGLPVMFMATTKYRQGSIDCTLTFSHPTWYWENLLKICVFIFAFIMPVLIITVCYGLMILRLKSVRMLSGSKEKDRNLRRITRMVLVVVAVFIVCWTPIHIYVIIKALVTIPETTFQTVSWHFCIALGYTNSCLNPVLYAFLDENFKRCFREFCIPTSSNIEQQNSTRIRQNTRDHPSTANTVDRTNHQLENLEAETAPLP

[4] = Half life in human liver microsomes at 1 uM by HPLC-MS/MS analysis; format: ADME
Summary of the method: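 Substrate at 1.0 μM was incubated at 37 °C in pooled human liver microsomes (1.0 mg/mL protein) with 3.3 mM MgCl2, 0.1 M NaKHPO4 (pH 7.4) and an NADPH-regenerating system.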

[5] = target: T1, Nociceptin receptor; assay: Antagonist activity at human NOP receptor expressed in HEK293 cells assessed as inhibition of N/OFQ-induced [35S]GTPgammaS binding after 1.5 hrs by scintillation proximity assay; format: functional, cell-based
Summary of the method: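 Membranes from HEK-293 cells expressing hNOP receptor were incubated 1.5 h at 25 °C with 10 nM N/OFQ, 400 pM [35S]GTPγS, 5 μM GDP and WGA-SPA beads. Buffer was 20 mM HEPES, 100 mM NaCl, 5 mM MgCl2 and 1 mM EDTA, pH 7.4. Six compound concentrations from 0.1 nM to 10 μM were run in duplicate. Basal binding was measured without ligands; NSB with 10 μM unlabeled GTPγS. Read by scintillation counting; IC50 derived.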

[6] = target: hERG (KCNH2) (Homo sapiens, UniProt Q12809); assay: Displacement of [3H]dofetilide from human ERG channel expressed in HEK293 cells at 1 uM after 60 mins by liquid scintillation counting method; format: cell-based; conditions: HEK293 cells that express hERG, probe [3H]dofetilide
Chain of hERG (KCNH2) (Q12809 whole entry): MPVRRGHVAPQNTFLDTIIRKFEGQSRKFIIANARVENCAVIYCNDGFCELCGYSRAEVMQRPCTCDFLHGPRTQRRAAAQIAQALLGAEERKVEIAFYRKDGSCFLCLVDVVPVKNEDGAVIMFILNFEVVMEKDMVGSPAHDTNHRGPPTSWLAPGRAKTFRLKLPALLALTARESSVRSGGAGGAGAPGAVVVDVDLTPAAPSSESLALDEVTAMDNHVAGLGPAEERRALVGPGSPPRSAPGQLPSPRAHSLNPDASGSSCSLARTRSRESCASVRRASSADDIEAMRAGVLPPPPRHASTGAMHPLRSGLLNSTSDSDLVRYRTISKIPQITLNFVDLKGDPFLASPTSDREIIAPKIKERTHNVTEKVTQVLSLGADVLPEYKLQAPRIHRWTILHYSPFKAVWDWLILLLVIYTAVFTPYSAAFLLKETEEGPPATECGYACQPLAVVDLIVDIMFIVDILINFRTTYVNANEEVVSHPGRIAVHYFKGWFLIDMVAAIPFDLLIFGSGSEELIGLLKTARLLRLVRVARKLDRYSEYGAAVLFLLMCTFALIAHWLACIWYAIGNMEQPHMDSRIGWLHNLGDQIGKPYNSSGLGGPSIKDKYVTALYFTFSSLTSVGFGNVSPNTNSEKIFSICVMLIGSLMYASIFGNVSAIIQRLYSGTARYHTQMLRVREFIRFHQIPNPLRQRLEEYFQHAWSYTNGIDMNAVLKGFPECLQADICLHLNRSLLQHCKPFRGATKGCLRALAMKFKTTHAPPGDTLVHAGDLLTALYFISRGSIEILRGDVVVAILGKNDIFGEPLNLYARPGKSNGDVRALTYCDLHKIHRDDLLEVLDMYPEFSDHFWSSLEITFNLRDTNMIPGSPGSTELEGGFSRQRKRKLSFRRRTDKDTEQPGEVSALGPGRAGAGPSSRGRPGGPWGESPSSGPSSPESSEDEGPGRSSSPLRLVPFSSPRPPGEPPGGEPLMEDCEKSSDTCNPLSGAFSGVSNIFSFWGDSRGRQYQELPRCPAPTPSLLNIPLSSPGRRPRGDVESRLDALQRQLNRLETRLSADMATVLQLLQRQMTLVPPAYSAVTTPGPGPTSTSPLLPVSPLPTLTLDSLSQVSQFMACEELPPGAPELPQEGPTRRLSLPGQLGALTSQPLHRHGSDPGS

[7] = target: Voltage-gated inwardly rectifying potassium channel KCNH2 (Homo sapiens, UniProt Q12809); assay: Displacement of [3H]dofetilide from human ERG channel expressed in HEK293 cells after 60 mins by liquid scintillation counting method; format: cell-based
Chain of Voltage-gated inwardly rectifying potassium channel KCNH2 (Q12809 whole entry): as above

Row | SMILES | Ki [1] [nM] | Ratio Ki [2] | Ki [3] [nM] | half-life at 1 µM [4] [min] | IC50 [5] [nM] | inhibition at 1 h, 1 µM [6] [%] | IC50 [7] [nM]
1 | CN1Cc2ccccc2CC1CN1CCC2(CCc3ccccc32)CC1 (stereo not drawn) | 18.9 | 3.08 | 58.2 |  |  |  | 
2 | Oc1ccc(Br)c2c1CNC(CN1CCC3(CCc4ccccc43)CC1)C2 (stereo not drawn) | 1.74 |  | 139 | 9.6 | 35.1 |  | 
3 | c1ccc2c(c1)CCC(CN1CCC3(CCc4ccccc43)CC1)C2 (stereo not drawn) | 5.55 | 52.1 | 289 |  | 683 | 71 | 
4 | NC(=O)N1Cc2ccccc2CC1CN1CCC2(CCc3ccccc32)CC1 (stereo not drawn) | 18.1 | 5.97 | 108 |  |  |  | 
5 | O=C(C1Cc2ccccc2CN1)N1CCC2(CCc3ccccc32)CC1 (stereo not drawn) | > 250 |  | > 450 |  |  |  | 
6 | Cc1cc(F)ccc1C1CCN(CC2Cc3ccccc3CN2)CC1 (stereo not drawn) | 3.56 | 96.1 | 342 | 6.9 | 58.8 |  | 200
7 | CN1C(=O)c2ccccc2CC1CN1CCC2(CCc3ccccc32)CC1 (stereo not drawn) | > 250 | < 0.924 | 231 |  |  |  | 6960
8 | Oc1ccc(Cl)c2c1CNC(CN1CCC3(CCc4ccccc43)CC1)C2 (stereo not drawn) | 2.2 |  | 68.8 | 15.3 | 21.3 |  | 
9 | Oc1cccc2c1CNC(CN1CCC3(CCc4ccccc43)CC1)C2 (stereo not drawn) | 2.4 | 120 | 288 | 12.2 | 53.9 |  | 940
10 | c1ccc2c(c1)CNC(CN1CCC3(CCc4ccccc43)CC1)C2 (stereo not drawn) | 8.5 | 26.5 | 225 | 6.6 | 248 |  | > 1500
11 | CC(=O)N1Cc2ccccc2CC1CN1CCC2(CCc3ccccc32)CC1 (stereo not drawn) | 29.8 | 2.5 | 74.4 |  |  |  | 500
12 | c1ccc2c(c1)CC(CN1CCC3(CCc4ccccc43)CC1)CO2 (stereo not drawn) | 5.65 | 8.69 | 49.1 | 3.1 | 122 |  | 1500
13 | Cc1cc(F)ccc1C1CCN(CC2Cc3c(Cl)ccc(O)c3CN2)CC1 (stereo not drawn) | 3.03 | > 143 | > 450 | 21.6 | 28.7 |  | 970
14 | Oc1ccc2c(c1)CC(CN1CCC3(CCc4ccccc43)CC1)NC2 (stereo not drawn) | 10.2 |  | 392 | 18 | 227 |  | 
